Screening data from PubChem.
In the library only some 3.1% were active in any assay of this set; here they are far more common.
CSC inhib: blocks cancer stem cells; AID 2717; cancer stem cell-like cells viability, luminescence; 300,000 tested, 1.1% active; inhibition, % at 7.5 µM; in the data active = inhibition above about 75%; inconclusive = no clear call, values can overlap the other calls; tested in HMLE shEcad cells
Calb FLC: affects C. albicans growth with fluconazole | AID 1979 | growth inhibition, % (concentration not given with the values) | 300,000 tested, 0.57% active | C. albicans CaCi-2 (fluconazole-resistant clinical isolate) + fluconazole, Alamar Blue growth, 48 h;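 active = growth inhibition above about 58% in most replicates, limit read from the data, passing the limit was not always enough; inconclusive = exactly half the replicates above a set limit; inactive = most replicates below a set limit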;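 also: all wells also contain fluconazole at 8 µg/ml as a sub-toxic cotreatment; 0% = median of DMSO wells and 100% = median of geldanamycin control wells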
Beta apoptosis: beta cell apoptosis inhibition; INS-1E cytokine-induced death, ATP luminescence, 48 h; percent of positive-control rescue, neutral wells zero; protection from apoptosis, % (test concentration not listed); 300,000 tested, 0.8% active;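 active = Every replicate reaches about 75%, or at least half do and their mean reaches it too, limit read from the data; inconclusive = At least half of replicates reach the limit but their mean does not; inactive = Under half of replicates reach the limit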;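 also: 0% = cytokine-treated negative control wells and 100% = positive control rescue; higher means more ATP so stronger rescue from cytokine killing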
A1 inh: inhibitors of the anti-apoptotic protein A1, read as caspase activation | caspase activation, % (no concentration beside the values) | MEF A1-2A-BIM cells, Caspase-Glo 3/7 luminescence, 3 h; percent of clofoctol response, vehicle zero | 330,000 tested, 0.066% active | AID 2462;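 active = over half of replicate activation scores above 10%, or exactly half above 10 with the replicate mean above 10; inconclusive = replicate mean below 10 yet half the replicates above 10; inactive = over half of replicates below 10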
T cruzi repl: T. cruzi replication inhibition; T. cruzi beta-gal in NIH3T3, luminescence, 90 h; inhibition, % (concentration not given with the values); 300,000 tested, 1.4% active;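 active = mean inhibition across valid replicates above about 55%, limit read from the data; inconclusive = mean below that limit but half or more replicates reach it; inactive = mean below it, under half of replicates reach it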;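 also: signal also drops with host cell toxicity which is not excluded here; 0% = plate median of DMSO wells and 100% = zero luminescence signal; higher percent means less beta-gal luminescence so fewer parasites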
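System – NIH/3T3 host cells with β-galactosidase reporter T. cruzi · Doses – single 50 nL compound addition per well in DMSO · Reagent – 5000 T. cruzi trypomastigotes/well · Medium – Low-serum DMEM with 2% FBS · Timing – ≥90 h infection period, 3 h prior cell attachment · Evaluation – parasite load inhibition, % · Technique – GalScreen luminescence, 60 min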
TAG inh: triacylglycerol accumulation inhibition. 230,000 tested, 0.66% active. inhibition, % at 12.5 µM. H9c2 cells, Nile Red lipid (TAG) fluorescence; cells loaded with 200 µM oleic acid. AID 651582;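 active = pattern-corrected inhibition of lipid staining of at least 50% with the nuclear-stain viability signal not falling by more than 50%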;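 also: 0% = DMSO wells and 100% = triacsin C control wells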
* marks the source's active call; other numbers are inactive results; ? = inconclusive; . = not tested or not shown.

SMILES | CSC inhib | Calb FLC | Beta apoptosis | A1 inh | T cruzi repl | TAG inh
CC(C)(C)C(=O)Nc1ccc(C(=O)N/N=C/c2ccccc2OC(=O)c2ccc(Cl)cc2)cc1 | 16 | 1 | 103* | 0 | -13 | .
Cc1cc(C)cc(Oc2ncnc3c2ncn3Cc2c(Cl)cccc2Cl)c1 | . | -6 | . | . | 60* | .
Cc1cccc(N2CC(C(=O)Nc3ccc(N4CCOCC4)cc3)CC2=O)c1C (stereo unspecified) | -7 | . | 11 | 0 | . | 7
CCN(CC)c1ccc(S(=O)(=O)Nc2cc(Cl)ccc2Cl)cc1NC(=S)NC(=O)C1CCCC1 | 100* | -3 | . | 0 | 18 | .
COc1ccc(-c2nnc(NC(=O)c3ccc(S(=O)(=O)N4CCc5ccccc5C4)cc3)o2)cc1 | . | 97* | 4 | 1 | 73* | -5
Cc1cc(C)cc(Nc2nc3ccccc3c(=O)[nH]2)c1 | -4 | 3 | 0 | -1 | 20 | 12
Nc1nc2ncc(CNc3ccc(C(=O)N[C@@H](CCC(=O)O)C(=O)O)cc3)nc2c(=O)[nH]1 | 13 | -1 | . | 0 | -7 | .
O=C(N/N=C/c1cc([N+](=O)[O-])ccc1O)C(O)(c1ccccc1)c1ccccc1 | 18 | 98* | . | 0 | 4 | 13
CCCCCCCCC[n+]1cccc2c3ccccc3ccc21 | 58 | 4 | 111* | 0 | 59* | .
CC(=O)c1ccc(N2CCC(c3cc(-c4ccc(Cl)cc4Cl)n[nH]3)CC2)c([N+](=O)[O-])c1 | 118* | 15 | 20 | 0 | 62* | .
Cc1cc(C)c2sc(N(CCCN(C)C)C(=O)CN3C(=O)c4ccccc4C3=O)nc2c1 | -8 | -23 | -5 | 0 | 51 | 7
C/C(=N\N1C(=O)c2ccccc2NC1c1ccccc1)c1ccccc1O (stereo unspecified) | 3 | 23 | 87* | -1 | 66* | 21
O=C(Nc1ccc(Cl)c(Cl)c1)O/N=C/c1ccncc1 | 75* | -3 | 17 | 0 | -2 | .
CC(NC(=O)c1cc(COc2ccc3ncccc3c2)on1)c1ccc(F)cc1 (stereo unspecified) | 56 | 12 | 105* | 0 | 18 | -4
O=C(Nc1cc(Sc2ccccn2)cc([N+](=O)[O-])c1)c1cccc(F)c1 | 40 | 19 | 84* | 1 | 30 | .
Oc1ccc(/C=N/N(c2ccccc2)c2ccccc2)c(O)c1O | 27 | 113* | -7 | 0 | 0 | .
O=[N+]([O-])c1cc(C=Nc2cccc3c(O)cccc23)ccc1Cl | . | -4 | 26 | 0 | 11 | .
C#CCN(C[C@H]1[C@H](OC(=O)NCc2ccco2)[C@H](OC(=O)NCc2ccco2)C[C@@H](C(=O)OC)[C@H]1C(=O)OC)S(=O)(=O)c1ccc(C)cc1 | . | . | . | . | . | 31
CCCCN(C(=O)C1CCCO1)c1c(N)n(CC(C)C)c(=O)[nH]c1=O (stereo unspecified) | -3 | -6 | 1 | 0 | 0 | 2
Cc1cc(/C=C2/NC(=O)N(Cc3ccccc3F)C2=O)c(C)n1C(C)C | 11 | 9 | 1 | 0 | 57* | 15
O=C1NC(=O)c2cc(Br)cc3cccc1c23 | 5 | 10 | . | 1 | 2 | .
CC(CC(=O)O)CC(=O)Nc1cc([N+](=O)[O-])ccc1O (stereo unspecified) | -14 | -11 | -11 | 1 | 5 | -15
O=C(COC(=O)c1ccc2ncsc2c1)Nc1ccccc1Br | . | . | -1 | 0 | . | 11
Nc1c(N(CCC2=CCCCC2)C(=O)COc2ccc(F)cc2)c(=O)[nH]c(=O)n1Cc1ccccc1 | 74 | . | 97* | ? | . | -6
CCN(CC)C(=O)/C(=C/c1ccc2c(c1)OCO2)NC(=O)c1ccc(Br)cc1 | -12 | 91* | -4 | 1 | 9 | -6
SMILES | CSC inhib | Calb FLC | Beta apoptosis | A1 inh | T cruzi repl | TAG inh
O=C(NCC(c1ccccc1Cl)N1CCCC1)c1ccc(N2CCCC2=O)cc1 (stereo unspecified) | . | . | . | . | . | 20
COc1ccc(-n2cc(CN(C)CCO)c(-c3cccc(F)c3)n2)cc1 | -7 | -9 | -14 | 1 | 16 | .
NC(=S)NN=C1CCSCC1 | . | . | . | . | . | 8
Nc1c(S(=O)(=O)c2ccccc2)c2nc3ccccc3nc2n1CCN1CCOCC1 | 0 | 88* | -2 | -1 | 12 | .
Fc1ccc2cnc(-c3ccccc3)c(-c3cccc(C(F)(F)F)c3)c2c1 | 25 | . | -5 | 0 | . | 3
Cc1cc(OCCOCCN(C)CCO)cc(C)c1Cl | -3 | -5 | 0 | 0 | 37 | .
Cc1cc(C)n2nc(CNS(=O)(=O)c3cccc([N+](=O)[O-])c3)nc2n1 | -12 | 14 | 4 | 1 | 1 | .
CN1C(=O)C(=O)/C(=C(/O)c2ccc(Br)cc2)C1c1ccccc1F (stereo unspecified) | -5 | -8 | 0 | 0 | -8 | .
Cc1ccc(S(=O)(=O)Nc2nc3ccccc3s2)cc1 | -5 | 41 | 0 | 0 | -3 | 3
Cc1ccc(NC(=O)/C(=C\c2ccc([N+](=O)[O-])cc2)NC(=O)c2ccccc2)cc1 | -14 | 14 | -2 | 0 | -5 | -32
Cc1cc(NC2CCCCC2)nc(NCc2ccccc2)n1 | 16 | 1 | 104* | 0 | 58* | .
COc1cc(NC(=O)c2cnc(N)o2)cc(C(=O)Nc2cccc(C(F)(F)F)c2)c1 | -4 | -1 | 2 | 2 | -5 | 16
O=C(Nc1nnc(-c2ccc3c(c2)CCCC3)o1)c1ccc(Cl)cc1Cl | 68 | 85* | -3 | 1 | -3 | 12
O=C(Nc1ccccc1)Nc1ccc(-n2ccc(C(F)(F)F)n2)cc1 | 40 | -2 | 116* | -7 | -34 | -30
Cc1ccc(C(=O)NC(=S)NNC(=O)CC#N)cc1 | -7 | 109* | 4 | -2 | 9 | 1
COc1ccc(CC(N)c2csc(NC(=O)NCCc3ccccc3)n2)cc1 (stereo unspecified) | . | . | . | . | . | 36
O=C(c1cc(-c2ccccc2Cl)nc2ccccc12)N1CCN(c2ccccc2O)CC1 | 16 | -3 | 33 | 0 | 23 | -2
NNC(=O)CSc1cccc2cccnc12 | -11 | -3 | 0 | 0 | -8 | .
COc1ccccc1/C=C/C(=O)NCC(=O)N/N=C/c1ccccc1[N+](=O)[O-] | 8 | -1 | 1 | 0 | 61* | .
CN(C)CCCNC(=O)c1ccc(-c2nc(-c3ccc(Cl)cc3)cs2)cc1 | 100* | 100* | 47 | 2 | 65* | .
O=C(c1cc(COc2cccc(C(F)(F)F)c2)on1)N1C[C@H]2CC[C@H]1C2 | 2 | -8 | -1 | -1 | 3 | 13
Cc1cc(N2CCN(C)CC2)nc2ccc(NC(=S)N3CCN(c4ccc(Cl)cc4)CC3)cc12 | 109* | 35 | 9 | 0 | 61* | 18
